# ABCB1 inh = ABCB1 efflux pump inhibitors, primary screen, cell-based, multiplex, flow cytometry, ABCG2 counter-screen | CCRF-Adr cells, JC-1 efflux | inhibition, % at 6.6 µM | 190,000 compounds, 0.067% hits | AID 1326, 2008; in the data active means inhibition above about 40%;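 further: 0% = vehicle and 100% = reference inhibitor; higher value means more JC-1 retained so stronger ABCB1 efflux block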
# ABCG2 block = ABCG2 efflux pump inhibitors, primary screen, multiplex with ABCB1, IgMXP3 cells, flow cytometry. Broad substrate specificity ATP-binding cassette transporter ABCG2 (Homo sapiens), Q9UNQ0. JC-1 efflux. inhibition, % at 6.6 µM. 190,000 compounds, 0.1% hits. AID 1325, 2008;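 active means inhibition above 80%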;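 further: 0% = DMSO and 100% = nicardipine control wells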
#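 Test system: IgMXP3 (ABCG2) plus far-red-tagged CCRF-Adr (ABCB1) cells. Reagent: JC-1 dye as substrate. Timing: 10 min exposure at 25 °C with rotation, no wash. Measured by: flow cytometric JC-1 green MFI at 530 nm. Read-out: percent efflux inhibition, scaled nicardipine 100% to DMSO 0%. Control set: nicardipine and DMSO wells.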
# L major viab = Leishmania major promastigote growth inhibition, primary screen. Leishmania major promastigotes, resazurin fluorescence viability. inhibition, % at 10 µM. 200,000 compounds, 9% hits; in the data active means inhibition above about 50%;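 further: promastigotes grown with compound for 44 hours at 28 °C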
# RAM inhibit = inhibitors of the yeast RAM network, primary screen, dse1pr::URA3 reporter, 5-FOA selection. 190,000 compounds, 1.8% hits. AID 868, 2007. inhibition, % at 50 µM. S. cerevisiae dse1pr::URA3 reporter, 5-FOA growth OD615, 2 d; analog-sensitive cbk1-as2 kinase mutant strain;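 active means inhibition above a set limit, 3 SD over mean compound inhibition, cut at about 8.4% in these data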;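 further: 0% = DMSO-only wells with no growth and 100% = 10 µM 1-NA-PP1 full growth; inhibition rescues growth on 5-FOA so higher OD means more RAM inhibition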
# WT yeast gro inh = growth inhibition of WT strain, primary screen, mitochondrial fusion inhibitor project, WT and mutant strains, chemical genetic; mitochondrial fusion phenotypic screen; inhibition, % at 10 µM; 190,000 compounds, 2.1% hits; AID 1362, 2008; in the data active means inhibition above about 58%; tested in S. cerevisiae
# Starred values were filed as active, the others as inactive. Hits are enriched below; roughly 12% of the tested compounds scored in any of these assays.
SMILES,ABCB1 inh,ABCG2 block,L major viab,RAM inhibit,WT yeast gro inh
C/C(=N\NC(=O)c1c(-c2ccccc2Cl)noc1C)c1cccc(NC(=O)C(C)C)c1,1,8,16,0,-10
Cn1c(SCC(=O)N2CCCC2)nnc1-c1cnccn1,1,2,-5,0,-7
CSc1nc(S(=O)(=O)c2ccccc2)c(Cl)s1,0,6,1,2,-27
CCN1CC=C2C(C#N)=C(N)C(C#N)(C#N)C(c3cc(Cl)ccc3Cl)C2C1 (stereo not drawn),1,1,65*,-1,-1
CCC(C)(C)C(=O)Nc1ncc(S(=O)(=O)c2ccc([N+](=O)[O-])cc2)s1,2,17,81*,1,-10
Cc1cccc(NC(=S)NC(C)CCc2ccccc2)c1 (stereo not drawn),0,9,78*,2,74*
Cc1c(C(=O)C(=O)N2CCCc3ccccc32)c2ccccc2n1C,2,27,7,1,-5
CCCCNc1cc(C)nc(NCc2ccccc2)n1,0,0,101*,0,55
CCC1(c2ccccc2)NC(=S)N(c2ccc(C)cc2)N1 (stereo not drawn),0,-1,22,0,62*
CCOC(=O)N1CCN(S(=O)(=O)c2ccc(C(=O)NNc3nc4c(C)cccc4s3)cc2)CC1,-1,-4,1,3,-6
O=C(Nc1ccc2c(c1)OCO2)C(c1ccc(Cl)cc1)N1CCN(C(=O)c2ccco2)CC1 (stereo not drawn),2,5,50*,0,12
O=C(Nc1ccccc1Cl)c1ccc(COc2ccc3c(c2)CCC3)cc1,0,51,-5,11*,-7
CCOC(=O)N1CCN(Cc2ccccc2Cl)CC1,0,-1,-5,3,6
O=C(c1nc2ccccn2c1CNCCOc1cccnc1)N1CCOCC1,0,0,-4,0,-3
COc1ccc(NC(=S)N2CCN(CCN3C(=O)c4cccc5cccc(c45)C3=O)CC2)cc1,1,21,-6,5,4
CCn1c2ccccc2c2cc(/C=N/NC(=O)c3ccc(O)cc3)ccc21,-2,-8,67*,2,5
CCC(C)(C(=O)NC1CCCCC1)N(C(=O)CNC(=O)c1ccccc1)c1c(C)n(C)n(-c2ccccc2)c1=O (stereo not drawn),0,-2,-2,1,16
COc1ccc(Nc2nnc(-c3ccccc3)c3ccccc23)cc1C(=O)N1CCCCC1,1,11,26,0,-6
Cc1ccc(N(CC(=O)N2CCN(C3CCCCC3)CC2)S(=O)(=O)c2cccnc2)cc1,0,2,44,1,-1
CCOc1ccccc1NC(=O)C(Sc1ccccc1)c1ccccc1 (stereo not drawn),1,7,-5,8,46
COC(=O)Oc1ccc(/C=C/C(=O)OC(C)C)cc1OC(=O)OC,0,0,80*,2,-1
O=C(NCc1cccnc1)C(=O)NCC1OCCCN1S(=O)(=O)c1ccccc1 (stereo not drawn),0,0,-6,1,9
O=C(O)CCc1nn2c3ccccc3nc2n(-c2ccccc2)c1=O,1,4,-5,5,11
CC(C)c1nc(N2CCN(C(=O)c3ccco3)CC2)c2c3c(sc2n1)CCCC3,4,17,38,1,81*
CC(=O)c1cn(-c2ccc(Cl)cc2)c(=O)n(Cc2ccc(F)cc2)c1=O,3,12,2,4,-4
SMILES,ABCB1 inh,ABCG2 block,L major viab,RAM inhibit,WT yeast gro inh
Cc1cc(O)c(/C=N/Nc2ccccc2Cl)c(=O)o1,0,0,8,0,13
Cc1ccccc1-n1c(=O)c2ccccc2n2cnnc12,0,2,-1,2,9
COC(=O)c1ccc(COn2nnc3ccccc32)cc1,0,4,7,-1,-1
CC(C)CC(C(=O)Nc1ccccc1)N1C(=O)C2C3C=CC(C3)C2C1=O (stereo not drawn),0,16,3,2,-3
CCNC(=S)N1CCN(c2ccc([N+](=O)[O-])cc2)CC1,-1,0,5,0,-5
Cc1ccc(Cl)c(OCCN2CCCC(C)C2)c1 (stereo not drawn),-1,-2,91*,0,2
O=C(NCc1cccc(F)c1)c1ccc(N2C(=O)Cn3c(cc4sccc43)C2=O)cc1,1,0,61*,5,5
O=S(=O)(N/N=C/c1cn(Cc2ccccc2)c2ccccc12)c1ccccc1,0,1,27,3,17
COc1ccc(N(CC(=O)NCc2ccccc2)C(=O)Cn2nnc(-c3ccccc3F)n2)cc1OC,1,1,-2,6,-8
Clc1ccc(-c2c[n+](Cc3ccc(Cl)c(Cl)c3)c3n2CCC3)cc1,2,9,99*,1,13
CCOC(=O)c1ccc(NC(=O)Cc2coc3cc4c(cc23)CCC4)cc1,-1,-15,92*,2,10
Cc1cc(C)n2ncc(S(=O)(=O)c3ccccc3)c2n1,0,-1,-5,0,-7
CCn1cc(CNC(=O)c2cc(-c3cc(OC)ccc3OC)nc3ccccc23)c(C)n1,3,12,56*,0,-6
O=[N+]([O-])c1cccc(-c2noc(COc3ccccc3)n2)c1,2,14,-2,5,-8
CCOC(=O)c1c(-c2ccccc2)oc2ccc(OCC)cc12,1,3,-6,0,6
O=C(O)C1CC1C(=O)N1CCN(c2ccc(Cl)c(Cl)c2)CC1 (stereo not drawn),0,0,88*,0,-3
Cc1cccc(C(=O)NC(=S)NNC(=O)COc2ccc(Cl)cc2)c1,0,0,-1,3,64*
Cc1ccc(-n2[nH]c(C)c(/C=N/Nc3ccc([N+](=O)[O-])cc3[N+](=O)[O-])c2=O)cc1C,-1,-2,-16,5,70*
CCCCNC(=O)c1c(N)n(/N=C/c2ccccn2)c2nc3ccccc3nc12,2,5,-6,0,4
COc1ccc2cc(C#N)c(N3CCN(C(=O)c4ccccc4C)CC3)nc2c1,4,21,15,8.8*,11
O=C(NCCCn1ccnc1)C(=O)NCC1OCCN1S(=O)(=O)c1ccc(Cl)cc1 (stereo not drawn),1,5,-2,1,2
O=C1NC2(CCCCC2)NN1c1ccccc1,0,0,48,2,2
COc1ccc(N=C2S/C(=C\c3ccc(C)o3)C(=O)N2CC(C)C)cc1,0,3,3,11*,9
O=C(CSc1ccc(Cl)cc1)Nc1ccccc1N1CCN(C(=O)c2ccccc2)CC1,32,32,72*,3,7
S=c1[nH]ncn1/N=C/c1cccc(Oc2ccccc2)c1,0,-2,-12,0,73*
CNC(=S)N(Cc1ccc(OC)cc1)C1CC(=O)N(c2ccc(OC)cc2)C1=O (stereo not drawn),1,14,-3,10*,-11

# Screening data as filed in PubChem BioAssay.
